# In publication PMC9099060 (Dose-Response, 2022):
# How the values were obtained:
# Assay type in all cases: biochemical
# [1] = target: T1, DPP-IV (Homo sapiens, UniProt P27487); experiment: In vitro inhibitory activity against DPP-IV
# [2] = target: T1, DPP-IV; experiment: Inhibitory kinetics study
# Procedure, shortened: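 Test compound was tested separately at 0.25 and 0.5 mg/mL, each against Gly-Pro-AMC at various concentrations (0–60 μM). Inhibition pattern was assigned from Lineweaver-Burk plots. Ki was obtained from a double-reciprocal plot of initial […] against substrate. Values are mean ± SD, n = 6.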
# [3] = target: α-glucosidase (Saccharomyces cerevisiae, UniProt P07265); experiment: In vitro inhibitory activity against α-glucosidase
# [4] = target: T2, human α-amylase (HPA) (Homo sapiens, UniProt P04746); experiment: In vitro inhibitory activity against α-amylase; details: α-amylase IC50 (μM)±SD, starch substrate; mean ± SD, n = 6
# T2 sequence (P04746 16-511): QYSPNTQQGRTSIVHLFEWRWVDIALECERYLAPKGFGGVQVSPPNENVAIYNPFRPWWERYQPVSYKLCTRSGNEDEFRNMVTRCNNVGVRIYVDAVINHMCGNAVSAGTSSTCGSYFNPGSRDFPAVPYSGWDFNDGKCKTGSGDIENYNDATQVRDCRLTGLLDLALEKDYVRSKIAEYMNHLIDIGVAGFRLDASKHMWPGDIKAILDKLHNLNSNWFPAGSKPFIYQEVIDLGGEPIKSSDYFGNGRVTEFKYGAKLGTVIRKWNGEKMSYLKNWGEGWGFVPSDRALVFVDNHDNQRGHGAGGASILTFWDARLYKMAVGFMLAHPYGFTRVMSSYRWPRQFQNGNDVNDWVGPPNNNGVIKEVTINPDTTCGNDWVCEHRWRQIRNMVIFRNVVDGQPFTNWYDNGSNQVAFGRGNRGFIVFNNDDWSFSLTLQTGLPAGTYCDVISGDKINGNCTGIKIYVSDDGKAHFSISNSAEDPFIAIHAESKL
# T1 sequence (P27487 whole entry): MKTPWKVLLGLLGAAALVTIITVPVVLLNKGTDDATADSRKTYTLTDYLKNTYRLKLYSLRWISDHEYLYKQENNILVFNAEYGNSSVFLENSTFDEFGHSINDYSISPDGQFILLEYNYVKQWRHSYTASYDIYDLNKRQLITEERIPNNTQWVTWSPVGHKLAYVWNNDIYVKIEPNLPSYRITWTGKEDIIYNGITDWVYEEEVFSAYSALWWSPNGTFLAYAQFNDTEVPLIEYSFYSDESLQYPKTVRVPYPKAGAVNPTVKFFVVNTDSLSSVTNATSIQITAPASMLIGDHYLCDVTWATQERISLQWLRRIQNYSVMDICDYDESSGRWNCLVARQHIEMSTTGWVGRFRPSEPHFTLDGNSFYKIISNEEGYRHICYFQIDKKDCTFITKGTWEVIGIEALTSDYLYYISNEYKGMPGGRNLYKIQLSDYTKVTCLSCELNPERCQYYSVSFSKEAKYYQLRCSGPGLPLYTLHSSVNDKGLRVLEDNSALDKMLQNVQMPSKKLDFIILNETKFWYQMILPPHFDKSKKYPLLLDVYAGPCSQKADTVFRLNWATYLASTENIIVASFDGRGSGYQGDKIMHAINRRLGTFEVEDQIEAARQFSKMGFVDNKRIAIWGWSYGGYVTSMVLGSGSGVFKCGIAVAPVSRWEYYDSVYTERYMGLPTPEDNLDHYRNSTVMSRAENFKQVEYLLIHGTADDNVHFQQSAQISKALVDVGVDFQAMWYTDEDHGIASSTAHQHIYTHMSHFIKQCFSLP
# Sequence of α-glucosidase (P07265 whole entry): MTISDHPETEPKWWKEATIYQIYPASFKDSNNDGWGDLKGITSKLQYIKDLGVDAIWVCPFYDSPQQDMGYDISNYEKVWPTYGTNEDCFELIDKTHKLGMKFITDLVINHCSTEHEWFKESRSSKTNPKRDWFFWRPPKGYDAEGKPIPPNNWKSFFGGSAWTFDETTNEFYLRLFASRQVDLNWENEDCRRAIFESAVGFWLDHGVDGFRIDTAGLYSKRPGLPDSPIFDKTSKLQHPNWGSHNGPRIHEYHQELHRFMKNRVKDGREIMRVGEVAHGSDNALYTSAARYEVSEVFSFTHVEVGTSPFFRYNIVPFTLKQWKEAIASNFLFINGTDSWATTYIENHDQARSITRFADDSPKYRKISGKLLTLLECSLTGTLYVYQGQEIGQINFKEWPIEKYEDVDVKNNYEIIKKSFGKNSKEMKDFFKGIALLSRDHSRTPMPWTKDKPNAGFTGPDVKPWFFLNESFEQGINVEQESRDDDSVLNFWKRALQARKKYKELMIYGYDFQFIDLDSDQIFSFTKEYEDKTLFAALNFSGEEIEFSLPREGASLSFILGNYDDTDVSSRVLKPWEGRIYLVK
structure (smiles),measurement,setting,value
Oc1ccc(/C=C/c2cc(O)cc(O)c2)cc1 [Resveratrol],IC50,[1],5.638 ± 0.0016 µM
same,Ki,[2],15 µM
same,IC50,[3],47.9 ± 5.21 µM
O=C1c2c(O)cc(O)cc2OC(c2ccc(O)c(O)c2)C1O (stereo not shown) [Taxifolin],IC50,[1],6.691 ± 0.004 µM
same,Ki,[2],12.3 µM
same,IC50,[4],31.3 ± 0.556 µM
same,IC50,[3],45.9 ± 3.78 µM
